Our source for the inhibition and IC50 values is ChEMBL document CHEMBL1138762, “Novel cyclooxygenase-1 inhibitors discovered using affinity fingerprints” (J Med Chem, 2004).

The structures appear in SMILES notation. A value given as a limit tells only on which side of the number the result lay.

One assay addresses T1, Prostaglandin G/H synthase 1 (Ovis aries) (UniProt P05979).
T1 sequence (whole entry): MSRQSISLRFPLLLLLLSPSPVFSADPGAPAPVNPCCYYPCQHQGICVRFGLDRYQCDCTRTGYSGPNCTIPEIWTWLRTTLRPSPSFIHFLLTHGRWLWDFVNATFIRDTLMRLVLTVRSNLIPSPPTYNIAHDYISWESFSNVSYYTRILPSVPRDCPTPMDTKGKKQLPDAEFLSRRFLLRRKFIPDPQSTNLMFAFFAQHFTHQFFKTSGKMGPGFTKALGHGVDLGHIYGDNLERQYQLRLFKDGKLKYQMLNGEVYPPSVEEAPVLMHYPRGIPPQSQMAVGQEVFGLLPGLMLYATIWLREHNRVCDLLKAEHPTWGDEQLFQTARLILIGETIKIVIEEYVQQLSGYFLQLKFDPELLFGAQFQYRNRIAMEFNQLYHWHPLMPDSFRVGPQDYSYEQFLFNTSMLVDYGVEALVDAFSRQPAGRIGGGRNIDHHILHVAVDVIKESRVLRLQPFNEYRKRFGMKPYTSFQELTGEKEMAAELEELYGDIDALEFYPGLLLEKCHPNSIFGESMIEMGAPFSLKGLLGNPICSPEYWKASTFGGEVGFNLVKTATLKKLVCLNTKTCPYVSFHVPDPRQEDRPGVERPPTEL
As to the kind of experiment: In vitro inhibitory activity against ovine cyclooxygenase-1 (COX-1) at 200 uM; Inactive.
Settings: not given
The compound `COc1ccc2c(c1)c(CC(=O)OCC(=O)O)c(C)n2C(=O)c1ccc(Cl)cc1` came in with an inhibition of under 50%.
Compound `CC(C(=O)O)c1ccc(N2CC=CC2)c(Cl)c1` (configuration not stated) registered an inhibition of under 50%.
Same read-out and setting: the figure for `CC(C)Cc1ccc(C(C)C(=O)O)cc1` (configuration not stated) is under 50%.
The same measure, in the same setting: the figure for `Cc1cc(NC(=O)C2=C(O)c3ccccc3S(=O)(=O)N2C)no1` is under 50%; for `COc1ccc2c(c1)c(CC(=O)O)c(C)n2C(=O)c1ccc(Cl)cc1` it is under 50%; for `CN1C(C(=O)Nc2ccccn2)=C(O)c2ccccc2S1(=O)=O` it is under 50%.
Still for that read-out and setting: the figure for `O=C(O)c1cc(-c2ccc(F)cc2F)ccc1O` is under 50%; for `CC(C(=O)O)c1cccc(C(=O)c2ccccc2)c1` (configuration not stated) it is under 50%.
For the compound `COc1ccc2cc([C@H](C)C(=O)O)ccc2c1`, the inhibition was under 50%.
On the same count and under the same terms, under `CCc1cccc2c3c([nH]c12)C(CC)(CC(=O)O)OCC3` (configuration not stated) stands under 50%.
Compound `COc1ccc2cc(CC(=O)O)ccc2c1` gave an inhibition of under 50%.
With `CC(C(=O)O)c1ccc(N2Cc3ccccc3C2=O)cc1` (configuration not stated), the inhibition is under 50%.
Same read-out and setting: the figure for `CCCCC1C(=O)N(c2ccccc2)N(c2ccccc2)C1=O` is under 50%.

In a further assay the target is T2, Prostaglandin G/H synthase 1 (Ovis aries, UniProt P05979).
T2 sequence (P05979 whole entry): T1 sequence (whole entry)
As to the kind of experiment: In vitro inhibitory activity against ovine cyclooxygenase-1 (COX-1).
Settings: not given
The essentials: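 Ovine COX-1 (0.17 unit/μL final) with heme (1 μM final) in Tris-HCl pH 8 buffer, preincubated with compound 10 min at room temperature. Started with saturating TMPD, then arachidonic acid to 10 μM, 5 min at room temperature. Absorbance increase at 590 nm. Half-log steps over −log[M] 9.0–3.5, DMSO 3% final. IC50 from nonlinear Hill fit, mean ± SEM of 2–5 determinations.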
As for `O=C(c1ccccc1)c1ccc(O)c(C(=O)c2ccccc2)c1O`, inhibition was half-maximal at 6 µM (IC50).
Same read-out and setting: under `O=C(Nc1ccccc1O)c1ccccc1Cl` stands 69 µM; under `COc1c(O)ccc2c1oc1ccccc12`, 29 µM.

A further assay concerns the target T1, Prostaglandin G/H synthase 1 (Ovis aries). To be noted: 200 uM.
Compound `O=C(O)Cc1ccccc1Nc1c(Cl)cccc1Cl` yielded an inhibition of under 50%.

Usually inhibition stands for the percentage by which the read-out fell short of the control. The low end stands for a weak effect, the high end for a strong effect. As a reminder, the IC50 is the point on the concentration scale where inhibition reaches its midpoint.
